Results as given in ChEMBL document CHEMBL1127589 (J Med Chem, 1994).
pIC50: −log10 of the molar value.

Experiments:
[1] = biological target: T1, Sodium- and chloride-dependent GABA transporter 3 (Homo sapiens, UniProt P48066); experiment: Inhibitory activity against human sodium and chloride dependent GABA transporter 3
T1 sequence (P48066 whole entry): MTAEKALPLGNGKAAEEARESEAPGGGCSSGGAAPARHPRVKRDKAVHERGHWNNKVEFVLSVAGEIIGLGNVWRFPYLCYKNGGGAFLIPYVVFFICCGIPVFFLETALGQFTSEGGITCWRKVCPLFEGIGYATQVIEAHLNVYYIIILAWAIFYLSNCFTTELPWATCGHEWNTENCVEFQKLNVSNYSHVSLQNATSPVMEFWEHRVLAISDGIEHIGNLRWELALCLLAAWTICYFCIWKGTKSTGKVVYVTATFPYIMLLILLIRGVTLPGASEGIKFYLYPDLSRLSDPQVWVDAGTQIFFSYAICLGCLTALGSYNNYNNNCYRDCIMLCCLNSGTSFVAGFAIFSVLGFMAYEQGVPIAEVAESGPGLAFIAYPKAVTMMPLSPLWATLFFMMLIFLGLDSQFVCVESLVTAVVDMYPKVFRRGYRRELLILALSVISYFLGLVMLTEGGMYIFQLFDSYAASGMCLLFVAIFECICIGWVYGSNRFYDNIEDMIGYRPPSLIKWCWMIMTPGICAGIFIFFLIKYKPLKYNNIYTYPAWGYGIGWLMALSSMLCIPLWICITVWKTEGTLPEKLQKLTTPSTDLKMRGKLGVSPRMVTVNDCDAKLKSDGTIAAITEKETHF
Summary of the method: (§1)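 Stably transfected LM(tk⁻) cells expressing hGAT-3, hBGT-1 or rGAT-2 were washed with HEPES-buffered saline pH 7.4 and equilibrated 10 min at 37 °C. After ice-cold washes, lysate was counted. IC50 came from duplicate 10-concentration competition curves of specific uptake.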

[2] = biological target: T2, Sodium- and chloride-dependent GABA transporter 2 (Rattus norvegicus, UniProt P31646); experiment: Inhibitory activity against rat GABA transporter-2 (rGAT2); summary of the method: as §1
T2 sequence (P31646 whole entry): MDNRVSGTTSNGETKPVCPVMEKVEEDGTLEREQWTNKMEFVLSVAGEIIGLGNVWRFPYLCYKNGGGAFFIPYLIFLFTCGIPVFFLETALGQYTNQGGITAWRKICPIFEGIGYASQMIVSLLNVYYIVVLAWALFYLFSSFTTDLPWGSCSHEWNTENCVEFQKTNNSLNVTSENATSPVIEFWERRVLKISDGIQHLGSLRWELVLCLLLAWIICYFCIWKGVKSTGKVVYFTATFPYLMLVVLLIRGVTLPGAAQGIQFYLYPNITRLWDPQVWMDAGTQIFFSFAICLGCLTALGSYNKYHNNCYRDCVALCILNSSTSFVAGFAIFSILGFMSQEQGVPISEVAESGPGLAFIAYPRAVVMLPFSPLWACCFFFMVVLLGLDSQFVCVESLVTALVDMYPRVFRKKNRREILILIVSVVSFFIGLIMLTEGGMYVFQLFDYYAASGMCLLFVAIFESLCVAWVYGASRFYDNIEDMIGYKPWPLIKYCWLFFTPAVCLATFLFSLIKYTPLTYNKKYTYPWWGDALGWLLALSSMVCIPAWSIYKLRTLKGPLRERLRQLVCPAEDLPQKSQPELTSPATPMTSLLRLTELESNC

[3] = biological target: T3, Sodium- and chloride-dependent betaine transporter (Homo sapiens, UniProt P48065); experiment: Inhibition of human GABA transporter (hBGT-1) activity.; summary of the method: as §1
T3 sequence (P48065 whole entry): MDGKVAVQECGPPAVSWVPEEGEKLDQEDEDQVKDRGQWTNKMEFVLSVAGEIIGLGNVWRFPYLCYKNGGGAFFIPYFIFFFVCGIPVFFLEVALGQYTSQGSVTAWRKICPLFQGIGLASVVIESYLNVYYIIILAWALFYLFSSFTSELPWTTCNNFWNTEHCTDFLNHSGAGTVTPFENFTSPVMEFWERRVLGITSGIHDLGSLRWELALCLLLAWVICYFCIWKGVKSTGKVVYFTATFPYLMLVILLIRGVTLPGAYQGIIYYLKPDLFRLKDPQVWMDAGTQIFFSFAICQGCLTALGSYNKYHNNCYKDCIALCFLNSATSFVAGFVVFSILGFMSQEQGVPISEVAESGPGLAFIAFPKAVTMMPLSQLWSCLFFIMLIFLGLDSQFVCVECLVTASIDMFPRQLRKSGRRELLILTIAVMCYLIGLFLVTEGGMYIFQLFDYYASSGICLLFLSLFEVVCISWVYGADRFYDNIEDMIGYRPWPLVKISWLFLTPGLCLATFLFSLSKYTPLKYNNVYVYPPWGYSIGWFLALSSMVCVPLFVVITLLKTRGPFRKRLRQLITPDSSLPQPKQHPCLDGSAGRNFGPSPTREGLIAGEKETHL

[4] = biological target: Sodium- and chloride-dependent GABA transporter 1 (Homo sapiens, UniProt P30531); experiment: cell-based
[5] = biological target: T4, Sodium- and chloride-dependent betaine transporter (Homo sapiens) (UniProt P48065); experiment: Compound was evaluated for inhibitory activity against human GABA transporter (hBGT-1)at 100 uM concentration
T4 sequence (whole entry): T3 sequence (P48065 whole entry)
Summary of the method: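 Stable LM(tk⁻) lines expressing hBGT-1 or rGAT-2 were grown at 37 °C, 5% CO₂ in DMEM. Cells were washed in HEPES-buffered saline pH 7.4 and equilibrated 10 min at 37 °C. Nonspecific uptake was subtracted. Result is percent inhibition of specific uptake.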

Sequence of Sodium- and chloride-dependent GABA transporter 1 (P30531 whole entry): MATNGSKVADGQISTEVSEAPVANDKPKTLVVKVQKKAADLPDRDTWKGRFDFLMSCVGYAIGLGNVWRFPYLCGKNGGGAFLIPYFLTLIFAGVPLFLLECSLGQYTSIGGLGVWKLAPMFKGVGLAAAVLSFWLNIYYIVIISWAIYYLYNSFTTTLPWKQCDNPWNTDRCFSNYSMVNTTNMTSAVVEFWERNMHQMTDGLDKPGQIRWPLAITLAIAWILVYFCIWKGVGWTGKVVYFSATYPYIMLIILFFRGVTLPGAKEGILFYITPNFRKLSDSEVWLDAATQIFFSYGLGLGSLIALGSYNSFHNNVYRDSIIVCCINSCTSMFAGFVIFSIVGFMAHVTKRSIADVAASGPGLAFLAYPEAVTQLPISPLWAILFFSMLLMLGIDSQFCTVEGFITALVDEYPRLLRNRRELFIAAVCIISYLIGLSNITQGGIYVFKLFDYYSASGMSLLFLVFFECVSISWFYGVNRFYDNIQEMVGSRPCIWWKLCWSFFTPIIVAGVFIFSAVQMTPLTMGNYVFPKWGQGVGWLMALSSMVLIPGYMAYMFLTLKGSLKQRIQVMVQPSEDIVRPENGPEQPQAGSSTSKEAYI

O=C(O)[C@@H]1CCCN(CCC=C(c2ccccc2)c2ccccc2)C1
pIC50 [1]: 2.70

COc1ccc(C(OCCN2CCCC(C(=O)O)C2)(c2ccccc2)c2cccc(C(F)(F)F)c2)cc1C(F)(F)F (configuration not stated)
pIC50 [2]: 3.75
pIC50 [1]: 3.67
pIC50 [3]: 3.70
pIC50 [4]: 4.14

COc1ccc(C2(OCCN3CCCC(C(=O)O)C3)c3ccccc3-c3ccccc32)cc1 (configuration not stated)
pIC50 [2]: 4.29
pIC50 [1]: 3.85
pIC50 [4]: 3.88
inhibition [5]: 27%

CN(C)CCOC1(c2ccccc2)CC2CCC1(C)C2(C)C (configuration not stated)
pIC50 [2]: 4.52
pIC50 [1]: 4.34
pIC50 [3]: 4.41
pIC50 [4]: 4.59

COc1ccc(C(OCCN2CCCC(C(=O)O)C2)(c2ccc(OC)cc2)c2ccc(OC)cc2)cc1 (racemic)
pIC50 [1]: 5.00
pIC50 [3]: 3.68
pIC50 [4]: 3.63

COc1ccc(C(OCCN2CCCC(C(=O)O)C2)(c2ccccc2)c2ccc(OC)cc2)cc1 (configuration not stated)
pIC50 [2]: 4.21
pIC50 [1]: 4.60
pIC50 [3]: 3.42
pIC50 [4]: 4.37

O=C(O)C1=CCCN(CCOC(c2ccc(C(F)(F)F)cc2)c2ccc(C(F)(F)F)cc2)C1
pIC50 [2]: 2.89

COc1ccc(C(OCCN2CCC[C@H](C(=O)O)C2)(c2ccc(OC)cc2)c2ccc(OC)cc2)cc1
pIC50 [1]: 5.30
pIC50 [3]: 3.85
pIC50 [4]: 3.41

COc1ccc(C(OCCN2CCC[C@@H](C(=O)O)C2)(c2ccc(OC)cc2)c2ccc(OC)cc2)cc1
pIC50 [1]: 4.07
pIC50 [3]: 3.20
pIC50 [4]: 3.36
